Results published in ChEMBL document CHEMBL2434886, “Development of 3,4-dihydroisoquinolin-1(2H)-one derivatives for the Positron Emission Tomography (PET) imaging of σ₂ receptors” (Eur J Med Chem, 2013).

Experiments:
[1] = Selectivity ratio of Ki for sigma 1 receptor in guinea pig brain membranes without cerebellum to Ki for sigma 2 receptor in Wistar Hannover rat liver membranes; type: cell membranes; conditions: Membrane
[2] = Displacement of [3H]-DTG from sigma 2 receptor in Wistar Hannover rat liver membranes; type: cell membranes, Membrane
[3] = biological target: Sigma non-opioid intracellular receptor 1 (Cavia porcellus, UniProt Q60492); assay: Displacement of (+)-[3H]-pentazocine from sigma 1 receptor in Dunkin guinea pig brain membranes without cerebellum; type: cell membranes, Membrane
[4] = system: Caco-2; assay: Efflux ratio of apparent permeability from apical to basolateral side over basolateral to apical side in human Caco2 cells at 1 to 100 uM after 120 mins; type: ADME, cell-based; conditions: caco-2, 2 h
[5] = biological target: ATP-dependent translocase ABCB1 (Homo sapiens, UniProt P08183); assay: Activity at human MDR1 expressed in MDCK cells assessed as Calcein-AM uptake after 30 mins by fluorescence assay; type: ADME, cell-based
In short: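 P-gp interaction measured with the Calcein-AM assay in MDCK-MDR1 cells, which overexpress P-gp.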

[6] = biological target: T1, Adrenergic receptor alpha-1 (Rattus norvegicus, UniProt P15823+P23944+P43140); assay: Displacement of [3H]-prazosin from alpha1 adrenoceptor in Wistar Hannover rat cerebral cortex membranes after 50 mins; type: cell membranes, Membrane
T1 sequence (P15823 whole entry): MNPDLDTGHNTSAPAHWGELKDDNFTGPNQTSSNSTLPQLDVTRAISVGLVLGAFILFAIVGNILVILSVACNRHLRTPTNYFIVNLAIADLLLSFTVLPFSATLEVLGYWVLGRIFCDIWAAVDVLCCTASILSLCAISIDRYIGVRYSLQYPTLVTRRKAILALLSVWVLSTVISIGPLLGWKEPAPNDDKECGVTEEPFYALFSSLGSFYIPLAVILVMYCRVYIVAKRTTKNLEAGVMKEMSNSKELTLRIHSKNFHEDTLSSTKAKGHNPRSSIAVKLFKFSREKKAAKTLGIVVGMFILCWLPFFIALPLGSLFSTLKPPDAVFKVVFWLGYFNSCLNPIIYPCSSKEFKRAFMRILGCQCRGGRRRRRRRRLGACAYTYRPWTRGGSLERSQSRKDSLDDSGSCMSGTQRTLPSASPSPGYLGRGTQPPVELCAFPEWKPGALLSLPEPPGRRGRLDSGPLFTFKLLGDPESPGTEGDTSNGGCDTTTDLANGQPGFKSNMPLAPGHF
T1 sequence (P23944 whole entry): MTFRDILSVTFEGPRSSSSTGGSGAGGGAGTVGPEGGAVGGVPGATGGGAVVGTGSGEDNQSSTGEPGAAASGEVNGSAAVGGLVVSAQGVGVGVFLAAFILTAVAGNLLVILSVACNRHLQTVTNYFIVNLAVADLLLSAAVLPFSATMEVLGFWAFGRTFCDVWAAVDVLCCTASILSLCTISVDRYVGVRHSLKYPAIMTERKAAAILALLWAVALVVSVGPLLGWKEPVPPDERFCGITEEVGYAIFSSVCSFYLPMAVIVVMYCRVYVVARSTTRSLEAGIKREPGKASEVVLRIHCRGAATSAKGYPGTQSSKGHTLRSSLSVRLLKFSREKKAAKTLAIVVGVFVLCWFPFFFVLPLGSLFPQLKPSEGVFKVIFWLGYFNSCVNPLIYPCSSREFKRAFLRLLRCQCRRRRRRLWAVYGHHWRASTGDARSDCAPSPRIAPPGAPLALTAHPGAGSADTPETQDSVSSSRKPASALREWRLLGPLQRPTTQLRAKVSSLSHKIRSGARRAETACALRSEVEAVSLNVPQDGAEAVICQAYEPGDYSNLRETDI
T1 sequence (P43140 whole entry): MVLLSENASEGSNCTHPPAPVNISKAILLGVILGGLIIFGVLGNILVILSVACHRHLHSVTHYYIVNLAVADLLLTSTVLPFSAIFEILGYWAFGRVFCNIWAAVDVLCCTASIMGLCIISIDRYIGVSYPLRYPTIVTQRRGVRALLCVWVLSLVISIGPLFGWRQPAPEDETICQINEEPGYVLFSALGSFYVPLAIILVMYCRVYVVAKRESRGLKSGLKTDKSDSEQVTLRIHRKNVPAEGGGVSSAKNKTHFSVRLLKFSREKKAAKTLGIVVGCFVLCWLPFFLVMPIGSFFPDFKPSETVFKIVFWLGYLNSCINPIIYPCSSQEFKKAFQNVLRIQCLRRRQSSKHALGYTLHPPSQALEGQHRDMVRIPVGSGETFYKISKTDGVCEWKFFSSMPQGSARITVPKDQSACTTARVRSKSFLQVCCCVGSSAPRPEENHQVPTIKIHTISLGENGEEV
In short: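 Rat cerebral cortex membranes ([…]) with 1 nM [3H]-prazosin in 50 mM Tris-HCl pH 7.4, 120 mM NaCl, 5 mM KCl, 5 mM CaCl2, 1 mM MgCl2, plus varied drug concentrations. Incubated 50 min at 25 °C, filtered on PEI-soaked GF/C. Nonspecific binding with 10 phentolamine.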

[7] = biological target: T2, 5-hydroxytryptamine receptor 1A (Homo sapiens, UniProt P08908); assay: Displacement of [3H]-8-OH-DPAT from human recombinant 5-HT1A receptor expressed in HEK293-EBNA cells after 120 mins; type: cell-based
T2 sequence (P08908 whole entry): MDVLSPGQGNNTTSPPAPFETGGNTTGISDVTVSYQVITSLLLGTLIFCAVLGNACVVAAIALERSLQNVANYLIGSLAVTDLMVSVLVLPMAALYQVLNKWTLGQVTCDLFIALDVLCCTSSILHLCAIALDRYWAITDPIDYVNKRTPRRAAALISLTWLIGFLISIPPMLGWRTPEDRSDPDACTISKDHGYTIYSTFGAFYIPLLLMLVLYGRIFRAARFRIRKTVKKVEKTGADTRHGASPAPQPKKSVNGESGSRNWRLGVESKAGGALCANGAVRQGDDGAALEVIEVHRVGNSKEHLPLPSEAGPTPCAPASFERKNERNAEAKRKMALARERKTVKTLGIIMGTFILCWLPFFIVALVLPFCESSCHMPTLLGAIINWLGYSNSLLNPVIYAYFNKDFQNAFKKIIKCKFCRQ
In short: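 HEK293-EBNA membranes ([…] protein) stably expressing human 5-HT1A, 1.0 nM [3H]-8-OH-DPAT, test compound 0.1 nM to 10 mM. Buffer 50 mM Tris-HCl pH 7.4, 5 mM MgSO4. Incubated 120 min at 37 °C, filtered on PEI-soaked GF/C. Nonspecific binding with 10 mM 5-HT.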

[8] = biological target: 5-hydroxytryptamine receptor 7 (Homo sapiens, UniProt P34969); assay: Displacement of [3H]-5-CT from human recombinant 5-HT7 receptor expressed in CHO-K1 cells after 120 mins; type: cell-based
[9] = system: Bone; assay: Drug uptake in bone of Wistar rat at 47 MBq, iv up to 90 mins by PET analysis; type: ADME, organism-based, Bone element; conditions: in vivo, 1.5 h
In short: (§1)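 Male Wistar rat under isoflurane given 47 MBq (0.8 nmol) [18F]-tracer via tail vein. Head scanned 0–90 min by list-mode PET, then CT. Blocking rat received 1 mg/kg haloperidol iv just before tracer (34 MBq). 2D-OSEM reconstruction with no attenuation correction. ROI analysis gives SUV (Bq/cm3 per injected Bq/g).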

[10] = system: Cerebellum; assay: Drug uptake in cerebellum of Wistar rat at 47 MBq, iv up to 90 mins by PET analysis in presence of haloperidol; type: ADME, organism-based; conditions: in vivo, 1.5 h
[11] = Drug uptake in olfactory of Wistar rat at 47 MBq, iv up to 90 mins by PET analysis in presence of haloperidol; type: ADME, organism-based; conditions: in vivo, 1.5 h
[12] = system: Cerebral cortex; assay: Drug uptake in cerebral cortex of Wistar rat at 47 MBq, iv up to 90 mins by PET analysis in presence of haloperidol; type: ADME, organism-based; conditions: in vivo, 1.5 h
[13] = system: Cerebellum; assay: Drug uptake in cerebellum of Wistar rat at 47 MBq, iv up to 90 mins by PET analysis; type: ADME, organism-based; conditions: in vivo, 1.5 h; in short: as §1
[14] = Drug uptake in olfactory of Wistar rat at 47 MBq, iv up to 90 mins by PET analysis; type: ADME, organism-based; conditions: in vivo, 1.5 h; in short: as §1
[15] = system: Cerebral cortex; assay: Drug uptake in cerebral cortex of Wistar rat at 47 MBq, iv up to 90 mins by PET analysis; type: ADME, organism-based; conditions: in vivo, 1.5 h; in short: as §1
[16] = system: Brain; assay: Drug uptake in Wistar rat brain slices after 45 mins by autoradiography in presence of 0.9 uM of unlabelled 2-(3-(6,7-Dimethoxy-3,4-dihydroisoquinolin-2(1H)-yl)propyl)-5-(2-fluoroethoxy)-3,4-dihydroisoquinolin-1(2H)-one; type: ADME, tissue-based
In short: (§2)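 Horizontal 20 µm cryosections of male Wistar rat brain, thawed 30 min, pre-incubated 10 min at 4 °C in 50 mM Tris-HCl pH 7.4. Incubated 45 min at rt with 9 nM [18F]-tracer in Tris-HCl/1% BSA (n = 4), alone or with blocker. Washed, air-dried, phosphor-imaged after 15 min exposure.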

[17] = system: Brain; assay: Drug uptake in Wistar rat brain slices after 45 mins by autoradiography in presence of 90 uM of haloperidol; type: ADME, tissue-based; in short: as §2
[18] = system: Cerebellum; assay: Drug uptake in Wistar rat cerebellum after 45 mins by autoradiography; type: ADME, tissue-based; in short: as §2
[19] = system: Cerebral cortex; assay: Drug uptake in Wistar rat cerebral cortex after 45 mins by autoradiography; type: ADME, tissue-based; in short: as §2
[20] = system: Hippocampus; assay: Drug uptake in Wistar rat hippocampus after 45 mins by autoradiography; type: ADME, tissue-based; in short: as §2

Chain of Sigma non-opioid intracellular receptor 1 (Q60492 whole entry): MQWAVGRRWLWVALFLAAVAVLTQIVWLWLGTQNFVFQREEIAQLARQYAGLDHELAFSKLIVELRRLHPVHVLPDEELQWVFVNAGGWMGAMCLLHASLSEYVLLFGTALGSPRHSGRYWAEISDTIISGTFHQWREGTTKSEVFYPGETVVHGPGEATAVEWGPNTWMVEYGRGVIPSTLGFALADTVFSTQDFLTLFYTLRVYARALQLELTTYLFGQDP
Chain of ATP-dependent translocase ABCB1 (P08183 whole entry): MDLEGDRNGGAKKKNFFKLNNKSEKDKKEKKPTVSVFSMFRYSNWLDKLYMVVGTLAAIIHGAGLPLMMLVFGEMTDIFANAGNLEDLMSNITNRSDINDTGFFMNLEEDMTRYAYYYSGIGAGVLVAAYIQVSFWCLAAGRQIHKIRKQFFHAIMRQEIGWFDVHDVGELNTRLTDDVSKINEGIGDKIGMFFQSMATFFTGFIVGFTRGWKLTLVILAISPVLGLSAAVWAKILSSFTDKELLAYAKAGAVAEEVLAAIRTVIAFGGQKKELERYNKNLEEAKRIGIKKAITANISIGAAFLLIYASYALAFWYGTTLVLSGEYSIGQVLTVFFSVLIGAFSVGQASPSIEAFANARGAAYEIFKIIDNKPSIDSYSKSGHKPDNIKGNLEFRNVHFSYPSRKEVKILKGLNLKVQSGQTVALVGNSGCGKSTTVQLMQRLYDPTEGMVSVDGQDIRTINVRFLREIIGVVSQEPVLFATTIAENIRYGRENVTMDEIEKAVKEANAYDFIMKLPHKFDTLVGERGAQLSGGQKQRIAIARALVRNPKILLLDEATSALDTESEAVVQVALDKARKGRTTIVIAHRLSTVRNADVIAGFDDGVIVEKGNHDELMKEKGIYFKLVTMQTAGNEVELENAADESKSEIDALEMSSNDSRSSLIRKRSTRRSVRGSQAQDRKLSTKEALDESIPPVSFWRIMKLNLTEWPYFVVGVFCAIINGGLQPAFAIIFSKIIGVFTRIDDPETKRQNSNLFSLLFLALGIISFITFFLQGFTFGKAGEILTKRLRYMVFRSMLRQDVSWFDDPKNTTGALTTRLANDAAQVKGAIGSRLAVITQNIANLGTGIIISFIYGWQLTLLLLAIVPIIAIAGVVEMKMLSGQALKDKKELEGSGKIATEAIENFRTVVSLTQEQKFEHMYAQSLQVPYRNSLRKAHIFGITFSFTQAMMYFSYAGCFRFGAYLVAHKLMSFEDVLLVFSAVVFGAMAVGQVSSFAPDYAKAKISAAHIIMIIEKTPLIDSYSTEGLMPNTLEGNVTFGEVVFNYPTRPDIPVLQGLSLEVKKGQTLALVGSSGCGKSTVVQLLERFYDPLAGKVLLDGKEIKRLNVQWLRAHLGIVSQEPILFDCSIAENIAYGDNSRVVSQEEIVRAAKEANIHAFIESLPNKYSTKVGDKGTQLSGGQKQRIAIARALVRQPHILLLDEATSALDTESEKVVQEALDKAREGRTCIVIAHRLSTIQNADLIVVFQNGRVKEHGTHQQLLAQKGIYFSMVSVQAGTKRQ
Chain of 5-hydroxytryptamine receptor 7 (P34969 whole entry): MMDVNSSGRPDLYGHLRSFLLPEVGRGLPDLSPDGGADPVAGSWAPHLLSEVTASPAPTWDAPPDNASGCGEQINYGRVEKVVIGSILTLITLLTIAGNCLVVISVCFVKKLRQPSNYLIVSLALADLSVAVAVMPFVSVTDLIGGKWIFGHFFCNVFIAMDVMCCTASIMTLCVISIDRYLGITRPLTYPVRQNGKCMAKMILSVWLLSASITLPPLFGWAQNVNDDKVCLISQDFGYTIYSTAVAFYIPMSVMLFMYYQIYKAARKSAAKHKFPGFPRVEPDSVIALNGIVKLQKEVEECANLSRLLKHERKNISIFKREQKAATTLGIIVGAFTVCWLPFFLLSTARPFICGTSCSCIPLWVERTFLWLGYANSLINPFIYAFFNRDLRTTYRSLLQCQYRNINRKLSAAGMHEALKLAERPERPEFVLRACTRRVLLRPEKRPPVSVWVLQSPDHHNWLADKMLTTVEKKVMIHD

Row | Ratio Ki [1] | Ki [2] [nM] | Ki [3] [nM] | Structure (SMILES) | also measured
1 | 330 | 9.24 | 3100 | COc1cc2c(cc1OC)CN(CCCN1CCc3c(OCCF)cccc3C1=O)CC2 | Ratio [4]: 2.58; EC50 [5]: 5000 nM; Ki [6]: 764 nM; Ki [7]: > 1000 nM; Ki [8]: > 1000 nM
2 | 574 | 4.24 | 2440 | COc1cc2c(cc1OC)CN(CCCN1CCc3c(OC)cccc3C1=O)CC2 | 

The next lines start with the molecule.

Row | Structure (SMILES) | Ratio Ki [1] | Ki [2] [nM] | Ki [3] [nM] | also measured
3 | COc1cc2c(cc1OC)CN(CCCN1CCc3cc(F)ccc3C1=O)CC2 | 87 | 3.56 | 311 | 
4 | COc1ccc2c(c1)CCN(CCCN1CCc3cc(OC)c(OC)cc3C1)C2=O | 70 | 5.74 | 402 | 
5 | COc1cc2c(cc1OC)CN(CCCN1CCc3cc(OC)c(OC)cc3C1=O)CC2 | 127 | 20.1 | 2570 | 
6 | COc1cc2c(cc1OC)CN(CC/C=C1\CCCc3c(OC)cccc31)CC2 |  |  |  | EC50 [5]: 1100 nM
7 | COc1cc2c(cc1OC)CN(CCCN1CCc3c(OCC[18F])cccc3C1=O)CC2 |  |  |  | Drug uptake [9]: Not Active; Drug uptake [10]: Not Active; Drug uptake [11]: Not Active; Drug uptake [12]: Not Active; Drug uptake [13]: Active; Drug uptake [14]: Active; Drug uptake [15]: Active; Drug uptake [16]: Not Active; Drug uptake [17]: Not Active; Drug uptake [18]: Active; Drug uptake [19]: Active; Drug uptake [20]: Active
8 | COc1cc2c(cc1OC)CN(CCCN1CCc3cccc(OC)c3C1=O)CC2 | 101 | 16.3 | 1630 | 
